# ChEMBL document CHEMBL1811800, “The discovery of long-acting saligenin β₂ adrenergic receptor agonists incorporating hydantoin or uracil rings” (Bioorg Med Chem, 2011)
# What was measured:
# [1] = biological target: Beta-3 adrenergic receptor (Homo sapiens, UniProt P13945); test: Agonist activity at human adrenergic beta3 receptor expressed in CHO cells assessed as cAMP accumulation; assay type: functional, cell-based
# [2] = biological target: Beta-1 adrenergic receptor (Homo sapiens, UniProt P08588); test: Agonist activity at human adrenergic beta1 receptor expressed in CHO cells assessed as cAMP accumulation; assay type: functional, cell-based
# [3] = biological target: Beta-2 adrenergic receptor (Homo sapiens, UniProt P07550); test: Agonist activity at human adrenergic beta2 receptor expressed in CHO cells assessed as cAMP accumulation; assay type: functional, cell-based
# Cavia porcellus [4] = test: Bronchodilatory activity against histamine-induced bronchospasm in guinea pig administered via nebulizer; assay type: functional
# How it was run: (§1)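 Guinea pigs; agonist given as nebulised solution in dimethyl acetamide-saline vehicle at EC90 dose or 10-fold EC90 dose. Duration expressed as time to 50% recovery.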
# [5] = Oral bioavailability in Beagle dog at 0.25 mg/kg by LC-MS/MS; assay type: ADME, organism-based, Canis lupus familiaris; conditions: in vivo
# How it was run: (§2)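 Female beagle dogs (n = 2), fasted 18 h, crossover design. Oral 0.25 mg base/kg by gavage in DMSO-PEG 200-distilled water (5:30:65); iv 0.052 mg base/kg via cephalic vein in DMSO-PEG 200-saline (10:45:45). Jugular blood sampled 0.03 (iv only) to 8 h. Plasma assayed by LC–MS/MS; noncompartmental parameters.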
# [6] = Cmax in Beagle dog at 0.25 mg/kg, po by LC-MS/MS; assay type: ADME, organism-based, Canis lupus familiaris; design: dose 0.25 mg/kg, route oral; conditions: in vivo; how it was run: as §2
# [7] = Half life in Beagle dog at 0.052 mg/kg, iv by LC-MS/MS; assay type: ADME, organism-based, Canis lupus familiaris; design: dose 0.052 mg/kg, route intravenous; conditions: in vivo; how it was run: as §2
# [8] = Volume of distribution at steady state in Beagle dog at 0.052 mg/kg, iv by LC-MS/MS; assay type: ADME, organism-based, Canis lupus familiaris; design: dose 0.052 mg/kg, route intravenous; conditions: in vivo, read-out: Vdss; how it was run: as §2
# [9] = Plasma clearance in Beagle dog at 0.052 mg/kg, iv by LC-MS/MS; assay type: ADME, organism-based, Canis lupus familiaris; design: dose 0.052 mg/kg, route intravenous; how it was run: as §2
# [10] = Oral bioavailability in Han Wistar rat at 2.0 mg/kg by LC-MS/MS; assay type: ADME, organism-based; conditions: in vivo
# How it was run: (§3)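 Male Han Wistar rats, fasted 18 h. Oral dose 2.0 mg base/kg by gavage in DMSO-PEG 200-distilled water (5:30:65); iv dose 0.25 mg base/kg via tail vein in DMSO-PEG 200-saline (10:45:45). Blood sampled 0.03 (iv only) to 8 h post dose, n = 2 animals/time-point. Plasma assayed by LC–MS/MS; parameters from noncompartmental analysis.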
# [11] = Volume of distribution at steady state in Han Wistar rat at 0.25 mg/kg, iv by LC-MS/MS; assay type: ADME, organism-based; design: dose 0.25 mg/kg, route intravenous; conditions: in vivo, read-out: Vdss; how it was run: as §3
# [12] = Half life in Han Wistar rat at 0.25 mg/kg, iv by LC-MS/MS; assay type: ADME, organism-based; design: dose 0.25 mg/kg, route intravenous; conditions: in vivo; how it was run: as §3
# [13] = Plasma clearance in Han Wistar rat at 0.25 mg/kg, iv by LC-MS/MS; assay type: ADME, organism-based; design: dose 0.25 mg/kg, route intravenous; how it was run: as §3
# [14] = biological target: Beta-2 adrenergic receptor (Cavia porcellus, UniProt Q8K4Z4); test: Agonist activity at adrenergic beta2 receptor in guinea pig trachea assessed as inhibition of electrically-stimulated contraction; assay type: functional
# Liver microsomes [15] = test: Metabolic stability in human liver microsomes with 125 pmol/mL P450 assessed as compound turnover ratio at 5 uM after 30 mins by LC-MS method relative to verapamil; assay type: ADME, Microsome; conditions: 0.5 h
# Cavia porcellus [16] = test: Bronchodilatory activity against histamine-induced bronchospasm in guinea pig assessed as time taken for 50% recovery of bronchospasm at EC90 administered via nebulizer; assay type: functional; how it was run: as §1
# Cavia porcellus [17] = test: Bronchodilatory activity against histamine-induced bronchospasm in guinea pig assessed as time taken for 50% recovery of bronchospasm at 10-fold EC90 administered via nebulizer; assay type: functional; how it was run: as §1
# [18] = Stability of the compound in solid state at 4 degC after 18 days; assay type: physicochemical; conditions: 432 h
# Liver microsomes [19] = test: Metabolic stability of the compound in human liver microsomes assessed as formation of N-({[3-(4-{[6-({(2R)-2-Hydroxy-2-[4-hydroxy-3-(hydroxy methyl)phenyl]ethyl}amino) hexyl]oxy}butyl)phenyl]amino} carbonyl)glycine acetate; assay type: ADME, Microsome
# How it was run: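 Incubated at 25 µM with human liver microsomes (and hepatocytes). Samples mixed with equal volume acetonitrile, centrifuged; supernatant analysed by reverse-phase gradient LC with electrospray MS detection for metabolites.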
# [20] = Stability of the compound in methanol assessed as formation of methyl ester of N-({[3-(4-{[6-({(2R)-2-Hydroxy-2-[4-hydroxy-3-(hydroxy methyl)phenyl]ethyl}amino) hexyl]oxy}butyl)phenyl]amino} carbonyl)glycine acetate
# Beta-2 adrenergic receptor (Cavia porcellus, UniProt Q8K4Z4), sequence (Q8K4Z4 whole entry): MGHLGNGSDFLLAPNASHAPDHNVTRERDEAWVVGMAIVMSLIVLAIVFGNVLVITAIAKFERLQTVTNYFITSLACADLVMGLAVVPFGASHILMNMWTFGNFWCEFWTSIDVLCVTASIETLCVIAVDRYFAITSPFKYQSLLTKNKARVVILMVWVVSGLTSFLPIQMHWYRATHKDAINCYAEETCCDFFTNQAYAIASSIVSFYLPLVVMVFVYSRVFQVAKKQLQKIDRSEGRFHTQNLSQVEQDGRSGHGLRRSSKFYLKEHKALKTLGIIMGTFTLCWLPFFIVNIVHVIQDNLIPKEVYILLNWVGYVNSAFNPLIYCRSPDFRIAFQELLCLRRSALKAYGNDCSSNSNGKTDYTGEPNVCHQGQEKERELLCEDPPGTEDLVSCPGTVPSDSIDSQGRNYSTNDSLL
# Beta-3 adrenergic receptor, sequence (P13945 whole entry): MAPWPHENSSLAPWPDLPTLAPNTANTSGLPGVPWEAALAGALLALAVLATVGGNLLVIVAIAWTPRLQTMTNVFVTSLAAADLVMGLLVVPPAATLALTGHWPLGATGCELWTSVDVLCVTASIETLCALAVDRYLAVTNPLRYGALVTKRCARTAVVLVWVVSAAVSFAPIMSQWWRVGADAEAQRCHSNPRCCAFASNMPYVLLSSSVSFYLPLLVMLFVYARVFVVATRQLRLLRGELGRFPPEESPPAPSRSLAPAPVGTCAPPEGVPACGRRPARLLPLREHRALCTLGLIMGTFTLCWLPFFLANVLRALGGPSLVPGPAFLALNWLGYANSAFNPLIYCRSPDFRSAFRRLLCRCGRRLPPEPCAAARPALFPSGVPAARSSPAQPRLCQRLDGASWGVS
# Beta-1 adrenergic receptor, sequence (P08588 whole entry): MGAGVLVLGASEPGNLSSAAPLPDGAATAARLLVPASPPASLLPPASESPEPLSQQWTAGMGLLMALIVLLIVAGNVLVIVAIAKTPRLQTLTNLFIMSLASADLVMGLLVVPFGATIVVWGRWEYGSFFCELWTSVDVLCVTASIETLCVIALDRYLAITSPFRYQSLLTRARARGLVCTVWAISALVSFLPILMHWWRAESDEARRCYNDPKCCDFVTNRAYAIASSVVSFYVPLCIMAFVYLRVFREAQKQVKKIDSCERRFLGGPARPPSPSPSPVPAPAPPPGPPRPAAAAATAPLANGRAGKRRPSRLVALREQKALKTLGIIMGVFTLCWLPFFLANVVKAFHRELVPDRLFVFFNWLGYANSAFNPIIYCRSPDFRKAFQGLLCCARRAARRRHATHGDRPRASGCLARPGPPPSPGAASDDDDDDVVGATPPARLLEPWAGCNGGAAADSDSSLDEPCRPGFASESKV
# Beta-2 adrenergic receptor (Homo sapiens, UniProt P07550), sequence (P07550 whole entry): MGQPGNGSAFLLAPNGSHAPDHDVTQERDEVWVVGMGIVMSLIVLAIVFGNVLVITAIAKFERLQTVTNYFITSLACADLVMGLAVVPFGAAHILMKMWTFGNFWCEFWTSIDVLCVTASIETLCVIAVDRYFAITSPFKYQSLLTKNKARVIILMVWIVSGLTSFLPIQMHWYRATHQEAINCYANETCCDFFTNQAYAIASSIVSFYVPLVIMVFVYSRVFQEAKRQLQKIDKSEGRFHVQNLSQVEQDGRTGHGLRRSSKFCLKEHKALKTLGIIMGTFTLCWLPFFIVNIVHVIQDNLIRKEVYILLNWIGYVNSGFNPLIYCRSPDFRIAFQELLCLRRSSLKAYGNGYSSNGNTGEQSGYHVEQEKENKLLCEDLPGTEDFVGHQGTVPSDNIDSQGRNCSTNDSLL
SMILES,EC50 [1],EC50 [2],EC50 [3],EC50 [14],Ratio (Liver microsomes [15]),also measured
CC(=O)O.O=C1CNC(=O)N1c1cccc(CCCCOCCCCCCNC[C@H](O)c2ccc(O)c(CO)c2)c1,100 nM,79.4 nM,0.631 nM,0.794 nM,0.86,EC90 (Cavia porcellus [4]): 25000 nM; bioavailability [5]: 5%; Cmax [6]: 12 ng/mL; half-life [7]: 2 h; Vd [8]: 0.8 L/kg; clearance [9]: 13 mL/min/kg; bioavailability [10]: 2%; Vd [11]: 2 L/kg; half-life [12]: 0.3 h; clearance [13]: 120 mL/min/kg; Time (Cavia porcellus [16]): 12 h; Time (Cavia porcellus [17]): 18 h; Stability [18]: Unstable; Stability (Liver microsomes [19]): Unstable; Stability [20]: Unstable
O=C1CNC(=O)N1c1ccccc1CCCCOCCCCCCNC[C@H](O)c1ccc(O)c(CO)c1,200 nM,200 nM,2.51 nM,,0.46,
CC(=O)O.CC1(C)NC(=O)N(c2cccc(CCCCOCCCCCCNC[C@H](O)c3ccc(O)c(CO)c3)c2)C1=O,63.1 nM,200 nM,0.794 nM,,0.48,
CC(=O)O.O=C1CN(c2cccc(CCCCOCCCCCCNC[C@H](O)c3ccc(O)c(CO)c3)c2)C(=O)N1,316 nM,200 nM,2.51 nM,2.51 nM,0.4,
CC(=O)O.O=C1CNC(=O)N1Cc1cccc(CCCCOCCCCCCNC[C@H](O)c2ccc(O)c(CO)c2)c1,39.8 nM,126 nM,1.26 nM,,1.62,
O=C1NC(=O)N(Cc2cccc(CCCCOCCCCCCNC[C@H](O)c3ccc(O)c(CO)c3)c2)C1=O,25.1 nM,50.1 nM,0.794 nM,,,
CC(=O)O.NC(=O)CN1C(=O)CN(c2cccc(CCCCOCCCCCCNC[C@H](O)c3ccc(O)c(CO)c3)c2)C1=O,79.4 nM,158 nM,0.251 nM,,0.91,
O=c1cc[nH]c(=O)n1-c1cccc(CCCCOCCCCCCNC[C@H](O)c2ccc(O)c(CO)c2)c1 [listing 1 of 2 here],398 nM,251 nM,0.794 nM,,,
O=c1cc[nH]c(=O)n1-c1cccc(CCCCOCCCCCCNC[C@H](O)c2ccc(O)c(CO)c2)c1 [listing 2 of 2 here],,,,0.2 nM,,

# Now from value to compound, other results behind:
EC50 [1],EC50 [2],EC50 [3],EC50 [14],Ratio (Liver microsomes [15]),SMILES,also measured
50.1 nM,50.1 nM,1.26 nM,,,O=c1ccn(-c2cccc(CCCCOCCCCCCNC[C@H](O)c3ccc(O)c(CO)c3)c2)c(=O)[nH]1,
31.6 nM,79.4 nM,2 nM,,0.3,CC(=O)O.O=C1CNC(=O)N1c1ccc(CCCCOCCCCCCNC[C@H](O)c2ccc(O)c(CO)c2)cc1,
63.1 nM,79.4 nM,0.631 nM,,0.75,CC(=O)O.O=C1CN(Cc2cccc(CCCCOCCCCCCNC[C@H](O)c3ccc(O)c(CO)c3)c2)C(=O)N1,
100 nM,126 nM,1 nM,,0.55,O=C(O)CNC(=O)Nc1cccc(CCCCOCCCCCCNC[C@H](O)c2ccc(O)c(CO)c2)c1 [listing 1 of 2 here],
,,,1 nM,,O=C(O)CNC(=O)Nc1cccc(CCCCOCCCCCCNC[C@H](O)c2ccc(O)c(CO)c2)c1 [listing 2 of 2 here],
,,,5.01 nM,,OCc1cc(C(O)CNCCCCCCOCCCCc2ccccc2)ccc1O (stereo unspecified) [SALMETEROL],EC90 (Cavia porcellus [4]): 50000 nM
